From publication PMC7707623 (Journal of Medicinal Chemistry, 2020)

Experiments:
[1] = system: human SCLC cell lines, H889, H2107, and H128; assay: Dose response against human SCLC cell lines; format: cell-based
[2] = system: yeast cells (Sec14); conditions: through inhibition of Sec14; cited from earlier work
[3] = system: three independent murine SCLC (mSCLC) cell lines; assay: Cytotoxicity against three murine SCLC cell lines; format: cell-based; conditions: Mus musculus, read-out: average EC50
Summary of the method: (§1)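 Murine SCLC cells were allowed to attach overnight, then given test compound as a 10-point log-dilution series. Viability was read by CellTiter-Glo luminescence at 72 h, with the reagent diluted 1:1 in PBS/1% Triton-X. Signals were normalized to DMSO-treated cells and IC50 values came from curve fitting (n = 2 technical replicates). Fold values are ratios of these IC50s.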

[4] = system: murine SCLC cell line 319N1; assay: Cytotoxicity assay; format: cell-based, mouse
Summary of the method: as §1

[5] = system: 319N1-M2KO resistant clones A–E; assay: Cytotoxicity against sulfonamide 27-resistant clones; format: cell-based, mouse; conditions: for IC50 fold change, resistant clones versus parental: all five clones A–E
[6] = target: T1, p50 (β-tubulin) in 518T2 murine SCLC cells (Mus musculus, UniProt P99024); format: binding; conditions: 50 nM to 50 μM, 1.5 h, Alexa Fluor 532 azide
Summary of the method: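 518T2 cells were plated at 1 million per well in DMEM with 5% FBS. Next day the alkyne probe in DMSO was added at 50 nM to 50 μM for 1.5 h at 37 °C, 5% CO2. Cells were PBS-washed and lysed in 1% SDS buffer (50 mM HEPES pH 7.4, 10 mM KCl, 2 mM MgCl2, benzonase). Lysates were copper-clicked to 25 μM Alexa Fluor 532 azide, run on SDS-PAGE and imaged by in-gel fluorescence.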

[7] = target: human recombinant β3 tubulin (Homo sapiens, UniProt Q13509); assay: Microtubule dynamics assay, recombinant β3 tubulin; format: biochemical
Summary of the method: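 Human αβ-tubulin (TUBA1B with TUBB3, C-terminal His-tag removed by TEV) was expressed in Tni insect cells and purified by Ni-affinity and anion exchange. Compound was added at 1, 5 or 10 μM versus DMSO; kymograph growth rates were taken from 71–119 microtubules over two trials.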

[8] = system: bovine brain tubulin; assay: Microtubule dynamics assay, brain tubulin; format: biochemical
[9] = target: T1, p50 (β-tubulin) in 518T2 murine SCLC cells; assay: Cell-based competition with alkyne probe 24; format: binding; conditions: probe 24 at 5 μM, pre-treatment with increasing concentrations
[10] = system: 518T2 cells; assay: Cell cycle analysis by flow cytometry; format: cell-based, mouse; conditions: 300 nM, 24 h
[11] = system: 518T2-Tubb5^T238A cells; assay: Dose response in Tubb5 T238A edited cells; format: cell-based, mouse; conditions: 518T2-Tubb5^T238A versus 518T2

Molecule: O=C(c1ccc(Cl)c([N+](=O)[O-])c1)N1CCN(c2ccccc2)CC1 [Compound 1]
- sensitivity of human SCLC cell lines [1]: exhibited sensitivity
- toxicity to yeast cells [2]: toxic to yeast cells
- EC50 [3]: 3210 ± 600 nM

Molecule: O=C(c1ccc(Cl)c([N+](=O)[O-])c1)N1CCN(c2ccccc2Cl)CC1 [Compound 2, (4-Chloro-3-nitrophenyl)(4-(2-chlorophenyl)piperazin-1-yl)methanone]
- antiproliferative activity in words ([4]; 319N1): slightly improved potency

Molecule: COc1cccc(N2CCN(C(=O)c3ccc(Cl)c([N+](=O)[O-])c3)CC2)c1 [Compound 3, (4-Chloro-3-nitrophenyl)(4-(3-methoxyphenyl)piperazin-1-yl)methanone]
- fold more potent than benzamide 1 ([4]; 319N1): ~3 fold

Molecule: Cc1cccc(N2CCN(C(=O)c3ccc(Cl)c([N+](=O)[O-])c3)CC2)c1 [Compound 4, (4-Chloro-3-nitrophenyl)(4-(m-tolyl)piperazin-1-yl)methanone]
- fold more potent than benzamide 1 ([4]; 319N1): ~3 fold

Molecule: Cc1ccc(Cl)cc1N1CCN(C(=O)c2ccc(Cl)c([N+](=O)[O-])c2)CC1 [Compound 10, (4-(5-Chloro-2-methylphenyl)piperazin-1-yl)(4-chloro-3-nitrophenyl)methanone]
- IC50 fold change, resistant clones versus parental [5]: > 2.5 fold
- EC50 ([4]; Mus musculus, 319N1): 182 nM

Molecule: O=C(c1ccc(Cl)c([N+](=O)[O-])c1)N1CCN(c2ccccc2F)CC1 [Compound 12]
- fold less active than parent benzamide 1 ([4]; 319N1): 2 fold

Molecule: Cc1ccc(Cl)cc1N1CCN(C(=O)c2ccc(F)c([N+](=O)[O-])c2)CC1 [Compound 20, (4-(5-Chloro-2-methylphenyl)piperazin-1-yl)(4-fluoro-3-nitrophenyl)methanone]
- EC50 ([4]; Mus musculus, 319N1): 818 nM

Molecule: Cc1ccc(Cl)cc1N1CCN(C(=O)c2ccc(I)c([N+](=O)[O-])c2)CC1 [Compound 22, (4-(5-Chloro-2-methylphenyl)piperazin-1-yl)(4-iodo-3-nitrophenyl)methanone]
- EC50 ([4]; Mus musculus, 319N1): 51 nM

Molecule: Cc1ccc(Cl)cc1N1CCN(C(=O)c2ccc(OC(F)(F)F)c([N+](=O)[O-])c2)CC1 [Compound 23, (4-(5-Chloro-2-methylphenyl)piperazin-1-yl)(3-nitro-4-(trifluoromethoxy)phenyl)methan-one]
- EC50 ([4]; Mus musculus, 319N1): 20 nM

Molecule: C#CCOc1cccc(N2CCN(C(=O)c3ccc(Cl)c([N+](=O)[O-])c3)CC2)c1 [Compound 24, (4-Chloro-3-nitrophenyl)(4-(3-(prop-2-yn-1-yloxy)phenyl)piperazin-1-yl)methanone]
- covalent modification of 50 kDa protein (p50), in-gel fluorescence [6]: covalently modified

Molecule: C#CCOc1cccc(N2CCN(C(=O)c3ccc(C)c([N+](=O)[O-])c3)CC2)c1 [Compound 25, (4-Methyl-3-nitrophenyl)(4-(3-(prop-2-yn-1-yloxy)phenyl)piperazin-1-yl)methanone]
- covalent modification of 50 kDa protein (p50), in-gel fluorescence [6]: not observed
- fold less active compared to 24 ([4]; 319N1): 10 fold

Molecule: COc1cc(OC)cc(N2CCN(C(=O)c3ccc(C=O)c([N+](=O)[O-])c3)CC2)c1 [Compound 26, 4-(4-(3,5-Dimethoxyphenyl)piperazine-1-carbonyl)-2-nitrobenzaldehyde]
- effect on dynamics of β3 tubulin microtubules, in words ([7]; 1, 5 and 10 μM): dose-dependently altered the dynamics
- effect on growth of microtubules of bovine brain tubulin, in words ([8]; 0.5 μM (SI Figure 5C)): potently reduced the growth
- EC50 ([4]; Mus musculus, 319N1): 127 nM

Molecule: COC(=O)c1c(C)oc2ccc(NS(=O)(=O)c3ccc(Cl)c([N+](=O)[O-])c3)cc12 [Compound 27]
- competition with probe 24 for p50, in words [9]: displaced probe 24 from p50 in a dose-responsive manner
- IC50 fold change, resistant clones versus parental [5]: > 2 fold

Molecule: O=C(c1ccc(Cl)cc1)N1CCN(c2ccccc2)CC1 [Compound 28]
- antiproliferative activity in words ([4]; 319N1): complete eradication of antiproliferative activity

Molecule: O=C(c1cccc([N+](=O)[O-])c1)N1CCN(c2ccccc2)CC1 [Compound 29]
- antiproliferative activity in words ([4]; 319N1): complete eradication of antiproliferative activity

Molecule: COc1cc2c(c(OC)c1OC)-c1ccc(OC)c(=O)cc1[C@@H](NC(C)=O)CC2 [colchicine, reference compound]
- cell cycle effect [10]: induced G2/M cell cycle arrest

Molecule: COc1cc([C@@H]2c3cc4c(cc3[C@@H](O[C@@H]3O[C@@H]5CO[C@@H](C)O[C@H]5[C@H](O)[C@H]3O)[C@H]3COC(=O)[C@H]23)OCO4)cc(OC)c1O [etoposide, reference compound]
- cross-resistance of 27-resistant clones, in words ([5]; clones A–E): not cross-resistant

Molecule: CC[C@]1(O)C[C@H]2CN(CCc3c([nH]c4ccccc34)[C@@](C(=O)OC)(c3cc4c(cc3OC)N(C=O)[C@H]3[C@@](O)(C(=O)OC)[C@H](OC(C)=O)[C@]5(CC)C=CCN6CC[C@]43[C@@H]65)C2)C1 [vincristine, reference compound]
- competition with probe 24 for p50, in words [9]: no such probe competition was observed

Molecule: (4-Bromo-3-nitrophenyl)(4-(5-chloro-2-methylphenyl)piperazin-1-yl)methanone [Compound 21]
- effect on in vitro microtubule growth rate of β3 tubulin, in words ([7]; up to 10 μM): failed to impair
- effect on growth of brain tubulin, in words ([8]; 1 μM): dramatically affected the growth
- reduction of growth of bovine brain microtubules ([8]; 10:1 (tubulin/compound) ratio, compared to control): approximately 80%
- EC50 ([4]; 319N1 mSCLC cells, quoted in running text): 55 nM
- cell cycle effect [10]: induced G2/M cell cycle arrest
- compound resistance compared to parental 518T2 cells [11]: Compound resistance to analog 21 was confirmed
